Laboratory results as given in ChEMBL document CHEMBL4024749, “Discovery of 3,5-Diphenyl-4-methyl-1,3-oxazolidin-2-ones as Novel, Potent, and Orally Available Δ-5 Desaturase (D5D) Inhibitors” (J Med Chem, 2017).
Each block holds one molecule with its values, some of them ahead of it.

Legend:
[1] = Cmax in ApoE knockout mouse at 1 mg/kg, po qd dosed via gavage for 2 weeks by HPLC analysis; format: ADME, organism-based; parameters: dose 1 mg/kg, route oral; conditions: in vivo
[2] = MRT (0 to 8 hrs) in mouse at 0.1 mg/kg, iv or 1 mg/kg, po measured; format: ADME, organism-based; conditions: in vivo
[3] = AUC (0 to 8 hrs) in mouse at 0.1 mg/kg, iv or 1 mg/kg, po; format: ADME, organism-based; conditions: in vivo
[4] = Ratio of Cmax in dog ECG model at 5 mg/kg, iv to Cmax in ApoE knockout mouse at 1 mg/kg, po qd dosed via gavage for 2 weeks; format: ADME, organism-based; conditions: in vivo, 336 h
CYP2C9 = CYP2C9 (Homo sapiens, UniProt P11712); assay: Inhibition of CYP2C9 (unknown origin) at 10 uM
Cytochrome P450 2D6 = Cytochrome P450 2D6 (Homo sapiens, UniProt P10635); assay: Inhibition of CYP2D6 (unknown origin); format: ADME
Mus musculus [5] = assay: In vivo inhibition of D5D in ApoE knockout mouse assessed as decrease in AA/DGLA ratio at 0.3 mg/kg, po qd dosed via gavage for 2 weeks by HPLC analysis; format: functional; conditions: 336 h
How it was run: (§1)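 ApoE KO mice, 13 weeks old, fed Western diet for 2 weeks; from day after diet start, dosed by gavage each morning at 10 mL/kg with suspension (0.3–3 mg/kg). Livers taken morning after final dose; phospholipid AA and DGLA measured by HPLC after labeling; AA/DGLA decrease relative to vehicle group as 100%.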

Mus musculus [6] = assay: In vivo inhibition of D5D in ApoE knockout mouse assessed as decrease in AA/DGLA ratio at 3 mg/kg, po qd dosed via gavage for 2 weeks by HPLC analysis; format: functional; conditions: 336 h; how it was run: as §1
hERG (KCNH2) = hERG (KCNH2) (Homo sapiens, UniProt Q12809); assay: Inhibition of human ERG at 10 uM by patch clamp assay
Cytochrome P450 2C9 = Cytochrome P450 2C9 (Homo sapiens, UniProt P11712); assay: Inhibition of CYP2C9 (unknown origin); format: ADME
Mus musculus [7] = assay: In vivo inhibition of D5D in C57BL/6J mouse liver assessed as decrease in AA/DGLA ratio by measuring inhibition index at 3 mg/kg, qd administered via oral gavage for 4 days by HPLC analysis relative to control; format: functional; conditions: 96 h
How it was run: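 Male C57BL/6J mice, 7–9 weeks old, on normal chow, individually caged; 3 mg/kg suspension in 0.5% methylcellulose by gavage each morning at 10 mL/kg for 4 days. Liver taken next morning; phospholipid fraction from about 40 mg tissue labeled, AA and DGLA measured by HPLC; AA/DGLA decrease versus vehicle group taken as 100%.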

Mus musculus [8] = assay: In vivo inhibition of D5D in ApoE knockout mouse assessed as decrease in AA/DGLA ratio at 1 mg/kg, po qd dosed via gavage for 2 weeks by HPLC analysis; format: functional; conditions: 336 h; how it was run: as §1
[9] = Oral bioavailability in mouse at 0.1 mg/kg, iv or 1 mg/kg administered as cassette dose up to 8 hrs; format: ADME, organism-based; conditions: in vivo
Cytochrome P450 3A4 = Cytochrome P450 3A4 (Homo sapiens, UniProt P08684); assay: Inhibition of CYP3A4 (unknown origin); format: ADME
[10] = biological target: Acyl-CoA (8-3)-desaturase (Homo sapiens, UniProt O60427); assay: Inhibition of D5D in human HepG2 cells assessed as [14C]AA formation from [14C]DGLA preincubated for 30 mins followed by [14C]eicosatrienoic acid addition measured after 3 hrs by TLC analysis; format: cell-based
How it was run: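 HepG2 plated at 1 × 10^5 cells/well, cultured overnight in DMEM/10% FBS, PBS-washed, then preincubated 30 min at 37 °C with compound in DMEM with penicillin/streptomycin and 0.3% BSA. 0.1 μCi [14C]eicosatrienoic acid added and cells incubated 3 h at 37 °C; lipids saponified overnight at 55 °C with NaOH, acidified, extracted with chloroform/MeOH, separated by TLC.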

Canis familiaris = assay: Cardiotoxicity in dog at 5 mg/kg, iv by ECG analysis; format: toxicity, organism-based, Canis lupus familiaris; conditions: in vivo
[11] = Cmax in dog at 5 mg/kg, iv; format: ADME, organism-based, Canis lupus familiaris; parameters: dose 5 mg/kg, route intravenous; conditions: in vivo
[12] = Induction of CYP3A (unknown origin); format: ADME; conditions: human
[13] = biological target: Acyl-CoA (8-3)-desaturase (Rattus norvegicus, UniProt Q920R3); assay: Displacement of [3H]T-3364366 from D5D in rat liver microsomal membrane preincubated for 15 mins followed by radioligand addition measured after 150 mins by TopCount microscintillation counting assay; format: cell membranes
How it was run: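 Rat liver microsome fraction (30 μg/well) preincubated 15 min with test compound at room temperature in 10 mM Tris-HCl pH 7.5, 100 mM KCl, 10 mM NaF buffer, 200 μL/well; bound ligand trapped on GF/C filters, washed 5× with ice-cold buffer, counted by scintillation. Nonspecific binding with 10 μM unlabeled T-3364366; IC50 from three-parameter logistic fit.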

Cytochrome P450 2C8 = biological target: T1, Cytochrome P450 2C8 (Homo sapiens, UniProt P10632); assay: Inhibition of CYP2C8 (unknown origin); format: ADME
T1 sequence (P10632 whole entry): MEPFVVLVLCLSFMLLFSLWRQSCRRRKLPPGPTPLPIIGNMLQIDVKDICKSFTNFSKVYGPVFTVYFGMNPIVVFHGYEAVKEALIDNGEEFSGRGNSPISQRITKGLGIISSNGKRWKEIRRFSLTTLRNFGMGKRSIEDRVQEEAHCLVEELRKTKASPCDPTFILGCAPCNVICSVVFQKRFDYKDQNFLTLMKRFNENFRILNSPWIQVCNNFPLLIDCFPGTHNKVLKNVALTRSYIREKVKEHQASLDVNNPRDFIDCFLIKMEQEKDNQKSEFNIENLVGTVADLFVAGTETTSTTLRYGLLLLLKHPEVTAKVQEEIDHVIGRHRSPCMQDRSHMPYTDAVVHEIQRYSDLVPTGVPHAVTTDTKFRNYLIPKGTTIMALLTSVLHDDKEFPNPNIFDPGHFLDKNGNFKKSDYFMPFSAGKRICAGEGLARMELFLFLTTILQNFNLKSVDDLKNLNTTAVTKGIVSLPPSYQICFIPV

Liver [14] = assay: Metabolic stability in mouse liver microsomes; format: ADME, microsome
Liver [15] = assay: Metabolic stability in human liver microsomes; format: ADME, microsome
[16] = AUC (0 to 8 hrs) in mouse at 1 mg/kg, po administered as cassette dose; format: ADME, organism-based; parameters: time < 8 hr, dose 1 mg/kg, route oral; conditions: in vivo
[17] = MRT (0 to 8 hrs) in mouse at 1 mg/kg, po administered as cassette dose; format: ADME, organism-based; conditions: in vivo
Mus musculus [18] = assay: In vivo inhibition of D5D in C57BL/6J mouse liver assessed as decrease in AA/DGLA ratio by measuring inhibition index at 3 mg/kg, qd administered via oral gavage for 4 days by HPLC analysis relative to control; conditions: 96 h
[19] = Drug level in human hepatocytes treated with 5-(4-Fluorophenyl)-3-(3-methoxyphenyl)-1,3-oxazolidin-2-one by LC-MS/MS analysis; format: ADME, cell-based, Hepatocyte
[20] = Drug level in mouse hepatocytes treated with 5-(4-Fluorophenyl)-3-(3-methoxyphenyl)-1,3-oxazolidin-2-one by LC-MS/MS analysis; format: ADME, cell-based, Hepatocyte

Sequence of Acyl-CoA (8-3)-desaturase (Homo sapiens, UniProt O60427) (O60427 whole entry): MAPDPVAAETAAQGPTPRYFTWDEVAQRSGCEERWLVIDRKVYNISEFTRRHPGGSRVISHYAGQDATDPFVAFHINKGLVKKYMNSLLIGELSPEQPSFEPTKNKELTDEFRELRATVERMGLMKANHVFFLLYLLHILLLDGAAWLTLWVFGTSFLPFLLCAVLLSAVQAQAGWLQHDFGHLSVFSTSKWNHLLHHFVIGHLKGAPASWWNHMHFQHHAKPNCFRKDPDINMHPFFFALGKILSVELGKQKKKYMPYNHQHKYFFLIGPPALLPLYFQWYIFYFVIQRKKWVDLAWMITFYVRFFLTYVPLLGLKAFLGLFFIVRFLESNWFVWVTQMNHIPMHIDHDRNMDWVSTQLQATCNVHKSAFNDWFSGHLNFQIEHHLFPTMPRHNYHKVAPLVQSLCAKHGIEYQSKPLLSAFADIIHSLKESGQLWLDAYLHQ
Sequence of Acyl-CoA (8-3)-desaturase (Rattus norvegicus, UniProt Q920R3) (Q920R3 whole entry): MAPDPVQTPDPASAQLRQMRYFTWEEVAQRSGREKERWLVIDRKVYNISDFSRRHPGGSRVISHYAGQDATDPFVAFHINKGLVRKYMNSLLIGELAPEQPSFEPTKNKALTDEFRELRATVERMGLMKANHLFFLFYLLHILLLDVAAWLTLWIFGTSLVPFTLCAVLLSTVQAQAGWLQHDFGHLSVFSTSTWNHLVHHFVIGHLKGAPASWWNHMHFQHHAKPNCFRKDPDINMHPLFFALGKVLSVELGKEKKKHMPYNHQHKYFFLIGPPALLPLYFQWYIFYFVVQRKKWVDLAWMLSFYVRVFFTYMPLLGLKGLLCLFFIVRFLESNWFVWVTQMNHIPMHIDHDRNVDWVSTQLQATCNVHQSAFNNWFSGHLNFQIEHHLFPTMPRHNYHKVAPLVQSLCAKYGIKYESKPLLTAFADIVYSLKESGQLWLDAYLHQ
Sequence of CYP2C9 (P11712 whole entry): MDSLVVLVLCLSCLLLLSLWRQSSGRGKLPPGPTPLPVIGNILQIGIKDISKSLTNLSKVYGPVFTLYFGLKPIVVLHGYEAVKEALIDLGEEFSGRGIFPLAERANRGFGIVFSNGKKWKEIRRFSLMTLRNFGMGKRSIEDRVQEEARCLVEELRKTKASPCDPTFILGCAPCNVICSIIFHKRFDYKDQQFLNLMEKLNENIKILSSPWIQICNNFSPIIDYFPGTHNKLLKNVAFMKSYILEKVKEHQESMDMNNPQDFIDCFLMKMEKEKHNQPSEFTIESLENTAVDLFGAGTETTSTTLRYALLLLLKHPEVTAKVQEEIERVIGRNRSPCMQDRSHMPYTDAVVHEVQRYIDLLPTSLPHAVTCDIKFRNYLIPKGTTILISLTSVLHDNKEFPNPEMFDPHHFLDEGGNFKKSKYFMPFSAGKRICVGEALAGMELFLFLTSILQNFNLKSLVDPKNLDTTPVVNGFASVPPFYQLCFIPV
Sequence of hERG (KCNH2) (Q12809 whole entry): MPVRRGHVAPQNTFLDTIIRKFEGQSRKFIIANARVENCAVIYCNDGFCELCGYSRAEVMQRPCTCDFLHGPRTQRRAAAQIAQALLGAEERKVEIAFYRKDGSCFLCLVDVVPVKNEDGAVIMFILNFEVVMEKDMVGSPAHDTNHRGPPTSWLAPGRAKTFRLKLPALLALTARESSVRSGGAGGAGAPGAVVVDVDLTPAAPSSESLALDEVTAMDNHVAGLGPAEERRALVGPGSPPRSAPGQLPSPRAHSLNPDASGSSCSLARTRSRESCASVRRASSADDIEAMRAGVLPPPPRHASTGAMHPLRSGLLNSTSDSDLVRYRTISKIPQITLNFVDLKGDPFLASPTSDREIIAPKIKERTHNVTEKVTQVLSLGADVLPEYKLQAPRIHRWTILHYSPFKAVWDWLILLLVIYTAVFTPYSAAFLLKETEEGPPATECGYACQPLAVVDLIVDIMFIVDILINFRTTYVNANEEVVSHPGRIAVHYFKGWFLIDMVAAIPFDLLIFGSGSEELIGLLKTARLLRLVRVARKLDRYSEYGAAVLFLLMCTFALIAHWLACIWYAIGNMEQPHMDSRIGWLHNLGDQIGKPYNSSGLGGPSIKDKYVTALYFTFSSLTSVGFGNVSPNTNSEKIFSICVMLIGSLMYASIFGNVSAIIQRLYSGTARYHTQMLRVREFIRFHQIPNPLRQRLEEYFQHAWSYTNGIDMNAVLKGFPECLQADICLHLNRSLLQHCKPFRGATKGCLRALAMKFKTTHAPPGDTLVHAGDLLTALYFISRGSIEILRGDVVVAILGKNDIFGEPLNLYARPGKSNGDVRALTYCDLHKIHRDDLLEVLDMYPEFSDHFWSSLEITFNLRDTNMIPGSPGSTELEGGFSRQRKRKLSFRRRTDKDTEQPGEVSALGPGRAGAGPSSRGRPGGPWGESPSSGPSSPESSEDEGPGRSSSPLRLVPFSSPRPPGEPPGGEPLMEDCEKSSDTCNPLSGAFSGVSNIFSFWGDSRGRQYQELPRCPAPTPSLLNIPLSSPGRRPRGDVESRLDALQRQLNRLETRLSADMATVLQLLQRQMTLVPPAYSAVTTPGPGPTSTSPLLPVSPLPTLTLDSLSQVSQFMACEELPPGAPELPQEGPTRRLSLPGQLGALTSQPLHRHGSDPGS
Sequence of Cytochrome P450 3A4 (P08684 whole entry): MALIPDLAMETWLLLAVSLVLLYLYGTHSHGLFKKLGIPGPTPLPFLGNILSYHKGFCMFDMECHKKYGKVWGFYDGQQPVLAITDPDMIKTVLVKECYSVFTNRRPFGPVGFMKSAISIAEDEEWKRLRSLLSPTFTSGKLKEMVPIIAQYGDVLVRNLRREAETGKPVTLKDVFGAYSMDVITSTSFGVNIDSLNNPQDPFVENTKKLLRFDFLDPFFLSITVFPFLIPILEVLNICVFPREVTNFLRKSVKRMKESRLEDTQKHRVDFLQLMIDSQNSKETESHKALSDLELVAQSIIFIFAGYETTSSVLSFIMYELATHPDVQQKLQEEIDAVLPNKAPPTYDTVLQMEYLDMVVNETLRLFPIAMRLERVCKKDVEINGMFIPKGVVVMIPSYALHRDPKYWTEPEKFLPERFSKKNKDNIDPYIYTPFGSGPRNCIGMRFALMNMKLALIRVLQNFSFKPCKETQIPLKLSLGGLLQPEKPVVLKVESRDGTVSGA
Sequence of Cytochrome P450 2D6 (P10635 whole entry): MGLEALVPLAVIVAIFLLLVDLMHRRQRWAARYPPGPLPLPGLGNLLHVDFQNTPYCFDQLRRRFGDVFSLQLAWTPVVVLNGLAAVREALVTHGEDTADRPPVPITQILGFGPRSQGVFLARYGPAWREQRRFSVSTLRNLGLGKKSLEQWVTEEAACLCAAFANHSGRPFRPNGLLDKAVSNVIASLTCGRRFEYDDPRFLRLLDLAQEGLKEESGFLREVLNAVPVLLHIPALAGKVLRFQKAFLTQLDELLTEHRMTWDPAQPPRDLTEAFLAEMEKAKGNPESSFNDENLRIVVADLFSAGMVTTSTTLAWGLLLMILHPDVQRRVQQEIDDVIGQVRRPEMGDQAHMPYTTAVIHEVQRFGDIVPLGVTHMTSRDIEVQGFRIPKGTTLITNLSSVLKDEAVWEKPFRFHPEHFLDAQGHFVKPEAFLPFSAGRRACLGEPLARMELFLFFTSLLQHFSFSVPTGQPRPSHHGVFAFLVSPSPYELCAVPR
Sequence of Cytochrome P450 2C9 (P11712 whole entry): as the sequence (P11712 whole entry) above

SMILES: N#Cc1cccc(N2C[C@H](c3ccc(F)cc3)OC2=O)c1
- IC50 [10]: 60 nM
- IC50 [13]: 49 nM
- Stability (Liver [14]): 50 µL/min/mg
- Stability (Liver [15]): 4 µL/min/mg

SMILES: C[C@@H]1[C@@H](c2ccc(F)cc2)OC(=O)N1c1cccc(C#N)c1
- IC50 [13]: 5800 nM

SMILES: C[C@H]1[C@H](c2ccc(F)cc2)OC(=O)N1c1cccc(C#N)c1
- AUC(0-t) at 8 h [16]: 2080 ng·h/mL
- MRT last [17]: 3.4 h
- bioavailability [9]: 87.2%
- IC50 [10]: 8.7 nM
- inhibition in vivo at 3 mg/kg (Mus musculus [18]): 42%
- IC50 [13]: 5.3 nM
- Stability (Liver [14]): 24 µL/min/mg

SMILES: C[C@H]1[C@H](c2ccc(F)cc2)OC(=O)N1c1cc(Cl)cc(C#N)c1
- MRT last [2]: 4.2 h
- AUC(0-t) [3]: 974 ng·h/mL
- inhibition at 10 µM (CYP2C9): 44.2%
- inhibition in vivo at 3 mg/kg (Mus musculus [7]): 71%
- bioavailability [9]: 74.4%
- IC50 [10]: 0.52 nM
- IC50 [13]: < 1 nM

SMILES: O=C1OC(c2ccccc2)CN1Cc1cc(O)c(Cl)cc1Cl (racemic)
- IC50 [10]: 1100 nM
- IC50 [13]: 12 nM

SMILES: O=C1OC(c2ccc(F)cc2)CN1Cc1ccc(Cl)cc1Cl (racemic)
- IC50 [10]: 150 nM
- IC50 [13]: 79 nM

SMILES: O=C1OC(c2ccc(F)cc2)CN1c1ccccc1 (racemic)
- IC50 [10]: 190 nM
- IC50 [13]: 150 nM
- Stability (Liver [15]): 45 µL/min/mg

SMILES: COc1ccc(OC)c(N2CC(c3ccc(F)cc3)OC2=O)c1 (racemic)
- IC50 [10]: 18 nM
- IC50 [13]: 13 nM

SMILES: COc1ccc(OC)c(N2CCN(C(=O)c3ccc(Cl)cc3)C(C)C2=O)c1 (racemic)
- IC50 [13]: 360 nM

SMILES: CCn1cc(C(=O)N(C)C(C)c2ccc(F)cc2)c2ccccc21 (racemic)
- IC50 [13]: 47 nM

SMILES: O=C1OC(c2ccc(F)cc2)CN1c1cccc(Cl)c1 (racemic)
- IC50 [10]: 55 nM
- IC50 [13]: 23 nM
- Stability (Liver [15]): 72 µL/min/mg

More lines, main results first:

- Cmax [1]: 280 ng/mL
- MRT last [2]: 4 h
- AUC(0-t) [3]: 891 ng·h/mL
- inhibition at 10 µM (CYP2C9): 28.5%
- inhibition (INH) (Cytochrome P450 2D6): Not Active
- inhibition (INH) (Cytochrome P450 2C9): Not Active
- bioavailability [9]: 53.3%
- inhibition (INH) (Cytochrome P450 3A4): Not Active
- IC50 [10]: 1.5 nM
- Cmax [11]: 7150 ng/mL
- Activity [12]: Not Active
- IC50 [13]: 1.5 nM
- inhibition (INH) (Cytochrome P450 2C8): Not Active
SMILES: C[C@H]1[C@H](c2ccc(F)cc2)OC(=O)N1c1cc(C#N)cc(C#N)c1
- Ratio [4]: > 25
- inhibition in vivo at 0.3 mg/kg (Mus musculus [5]): 61%
- inhibition in vivo at 3 mg/kg (Mus musculus [6]): 66%
- inhibition at 10 µM (hERG (KCNH2)): 30.7%
- inhibition in vivo at 3 mg/kg (Mus musculus [7]): 74%
- inhibition in vivo at 1 mg/kg (Mus musculus [8]): 67%
- Activity (Canis familiaris): Non-Toxic

- IC50 [13]: 39 nM
SMILES: Cn1c(=O)n(Cc2cc(O)c(Cl)cc2Cl)c2ccccc21

- IC50 [13]: 310 nM
SMILES: COc1ccc(CN(C)C(=O)c2ccc3c(c2)OCO3)c(OC)c1

- Drug metabolism [19]: Metabolite_Detected
SMILES: O=C1OC(c2ccc(F)cc2)CN1c1cccc(O)c1 (centres undefined)

- IC50 [13]: > 10000 nM
SMILES: N#Cc1cccc(N2C[C@@H](c3ccc(F)cc3)OC2=O)c1

- Drug metabolism [20]: Metabolite_Detected
- Drug metabolism [19]: Metabolite_Detected
SMILES: O=C1OC(c2ccc(F)cc2)CN1c1cccc(OS(=O)(=O)O)c1 (centres undefined)

- Drug metabolism [20]: Metabolite_Detected
- Drug metabolism [19]: Metabolite_Detected
SMILES: O=C1OC(c2ccc(F)cc2)CN1c1cccc(O[C@@H]2O[C@H](CO)[C@@H](O)[C@H](O)[C@H]2O)c1 (some centres undefined)

- IC50 [13]: 450 nM
SMILES: CC1(C)C(c2ccc(F)cc2)OC(=O)N1c1cccc(C#N)c1 (racemic)

- IC50 [10]: 8.9 nM
- IC50 [13]: 13 nM
SMILES: C[C@H]1[C@H](c2ccc(F)cc2)OC(=O)N1c1cccc(C#N)c1 (racemic)

- IC50 [13]: 410 nM
- Stability (Liver [14]): 7 µL/min/mg
- Stability (Liver [15]): 21 µL/min/mg
SMILES: C[C@@H]1[C@H](c2ccc(F)cc2)OC(=O)N1c1cccc(C#N)c1 (racemic)

- IC50 [10]: 170 nM
- IC50 [13]: 51 nM
- Stability (Liver [15]): 81 µL/min/mg
SMILES: O=C1OC(c2ccc(F)cc2)CN1c1cccc(F)c1 (racemic)

- IC50 [10]: 170 nM
- IC50 [13]: 78 nM
- Stability (Liver [14]): 94 µL/min/mg
SMILES: N#Cc1cccc(N2CC(c3ccc(F)cc3)OC2=O)c1 (racemic)

- AUC(0-t) at 8 h [16]: 1200 ng·h/mL
- MRT last [17]: 3.8 h
- bioavailability [9]: 61%
- IC50 [10]: 3.7 nM
- IC50 [13]: 4 nM
SMILES: C[C@H]1[C@H](c2ccc(F)cc2)OC(=O)N1c1cc(F)cc(C#N)c1 (racemic)
- inhibition in vivo at 3 mg/kg (Mus musculus [18]): 63%
